This is an account of results in ChEMBL document CHEMBL2086389, “Synthesis and biological evaluation of crown ether fused quinazoline analogues as potent EGFR inhibitors” (Bioorg Med Chem Lett, 2012).

Data set [1] has as its target T1, Epidermal growth factor receptor (Homo sapiens, UniProt P00533). As to the kind of experiment: Inhibition of EGFR-mediated intracellular tyrosine phosphorylation in EGF-stimulated human A431 cells after 2.5 hrs by SDS-PAGE analysis. The data set is classed as cell-based, A-431. The procedure, abridged:
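A431 cells were grown 2 days in DMEM with 10% FCS at 37 °C, 5% CO₂, then serum-starved 18 h. Inhibitor was added at 0, 10, 50, 250 and 1000 nM for 2.5 h at 37 °C. Cells were stimulated with 100 ng/ml EGF for 5 min and lysed in SDS buffer with 1 mM vanadate. Lysates were run on 10% SDS–PAGE, immunoblotted with anti-phosphotyrosine (pY99, 4G10), detected by ECL, and quantified by densitometry.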

Data set [2] addresses T1, Epidermal growth factor receptor. As to the kind of experiment: Inhibition of EGFR using GST-Crk as substrate assessed as phosphorylated Crk level after 20 mins by SDS-PAGE analysis. An outline of the steps:
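Kinase mix was incubated with inhibitor at 0, 0.5, 2.5, 12.5 and 62.5 nM on ice for 10 min, then at 30 °C for 20 min. The reaction was quenched with SDS sample buffer at 100 °C for 4 min. Proteins were run on 10% SDS–PAGE and the dried gel was quantified by phosphorimager.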

In data set [3] the test system is A-431. As to the kind of experiment: Antitumor activity against human A431 cells xenografted in mouse assessed as inhibition of tumor growth administered as po qd. The format is functional, organism-based. An outline of the steps: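 Mice carried A431 xenografts. At a tumor volume of about 20 mm³ they were randomized, n = 10/group. Dosing was oral, once daily, at 30, 60 and 120 mg/kg in 0.5% CMC-Na vehicle, for 18–30 days. The positive control was Taxol 30 mg/kg ip once weekly. Tumor size was followed.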

The nature of data set [4]: Clearance in rat at 35 mg/kg, iv and 35 mg/kg, po. The data set is classed as ADME, organism-based. Conditions: in vivo. The procedure, abridged: (§1)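 Rats given a single oral dose (35 mg/kg) and a separate single intravenous dose (35 mg/kg). Pharmacokinetic parameters were derived from these two dosings.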
The nature of data set [5]: Oral bioavailability in rat at 35 mg/kg. The data set is classed as ADME, organism-based. Conditions: in vivo. The procedure, abridged: as §1
Data set [6] deals with Tyrosine-protein kinase ABL1 (Homo sapiens) (UniProt P00519). In words: Inhibition of Abl at >[…] nM.
For data set [7], the system named is Rattus norvegicus. In words: AUC in rat at 35 mg/kg, po. The settings on record: in vivo. More on the design: dose 35 mg/kg, route oral. The format is ADME, organism-based, Plasma. An outline of the steps: as §1
In data set [8] the target is Proto-oncogene tyrosine-protein kinase Src (Homo sapiens) (UniProt P12931). As to the kind of experiment: Inhibition of c-Src at >1000 nM.
A short description of data set [9]: Cmax in rat at 35 mg/kg, po. On the set-up: dose 35 mg/kg, route oral. Conditions: in vivo. The data set is classed as ADME, organism-based. The procedure, abridged:
as §1

Data set [10] can be described thus: Half life in rat at 35 mg/kg, po. The data set is classed as ADME, organism-based. On the set-up: dose 35 mg/kg, route oral. Conditions: in vivo. An outline of the steps:
as §1

Data set [11] has as its target Tyrosine-protein kinase ABL2 (Homo sapiens) (UniProt P42684). In words: Inhibition of Arg at >[…] nM.
The nature of data set [12]: Volume of distribution at steady state in rat at 35 mg/kg, iv and 35 mg/kg, po. The data set is classed as ADME, organism-based. The settings on record: in vivo, read-out: Vdss. An outline of the steps: as §1
A short description of data set [13]: Mean residence time in rat at 35 mg/kg, iv and 35 mg/kg, po. The data set is classed as ADME, organism-based. The settings on record: in vivo. The procedure, abridged: as §1

Each structure is given as a SMILES string. The source made the active and inactive calls. The rule behind the calls is not given here. Bounds are passed on as bounds.

T1 sequence (P00533 whole entry): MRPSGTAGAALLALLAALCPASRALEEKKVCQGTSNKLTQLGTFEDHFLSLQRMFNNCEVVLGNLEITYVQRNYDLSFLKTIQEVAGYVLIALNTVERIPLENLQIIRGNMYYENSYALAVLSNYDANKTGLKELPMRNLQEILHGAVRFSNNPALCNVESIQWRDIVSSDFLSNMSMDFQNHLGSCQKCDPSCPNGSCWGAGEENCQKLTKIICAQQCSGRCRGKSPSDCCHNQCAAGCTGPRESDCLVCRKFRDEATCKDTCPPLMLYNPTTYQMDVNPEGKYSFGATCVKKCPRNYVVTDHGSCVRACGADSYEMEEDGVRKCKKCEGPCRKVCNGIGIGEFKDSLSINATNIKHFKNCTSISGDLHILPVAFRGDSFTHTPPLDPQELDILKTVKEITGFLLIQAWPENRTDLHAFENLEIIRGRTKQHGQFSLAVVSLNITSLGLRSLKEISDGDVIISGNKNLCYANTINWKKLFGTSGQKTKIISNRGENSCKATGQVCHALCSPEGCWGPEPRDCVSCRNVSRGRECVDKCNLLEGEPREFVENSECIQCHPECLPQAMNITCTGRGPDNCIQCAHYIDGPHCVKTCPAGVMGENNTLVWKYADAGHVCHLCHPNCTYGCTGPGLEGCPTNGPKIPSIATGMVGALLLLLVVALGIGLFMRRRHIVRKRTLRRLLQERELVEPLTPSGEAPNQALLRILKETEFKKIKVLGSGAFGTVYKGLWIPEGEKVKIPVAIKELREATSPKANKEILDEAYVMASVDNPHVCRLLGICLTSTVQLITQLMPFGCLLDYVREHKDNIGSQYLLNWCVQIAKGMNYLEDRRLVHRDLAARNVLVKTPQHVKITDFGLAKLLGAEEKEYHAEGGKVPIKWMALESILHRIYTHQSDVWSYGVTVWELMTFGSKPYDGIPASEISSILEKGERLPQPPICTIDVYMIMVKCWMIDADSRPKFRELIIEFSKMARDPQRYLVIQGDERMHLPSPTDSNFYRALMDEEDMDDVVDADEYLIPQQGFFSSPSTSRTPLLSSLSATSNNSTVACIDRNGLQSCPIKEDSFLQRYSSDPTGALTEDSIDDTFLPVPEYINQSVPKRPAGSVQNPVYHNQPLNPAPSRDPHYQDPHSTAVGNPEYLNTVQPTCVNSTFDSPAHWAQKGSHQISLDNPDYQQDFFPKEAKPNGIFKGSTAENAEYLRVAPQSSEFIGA
Chain of Tyrosine-protein kinase ABL2 (Homo sapiens) (P42684 whole entry): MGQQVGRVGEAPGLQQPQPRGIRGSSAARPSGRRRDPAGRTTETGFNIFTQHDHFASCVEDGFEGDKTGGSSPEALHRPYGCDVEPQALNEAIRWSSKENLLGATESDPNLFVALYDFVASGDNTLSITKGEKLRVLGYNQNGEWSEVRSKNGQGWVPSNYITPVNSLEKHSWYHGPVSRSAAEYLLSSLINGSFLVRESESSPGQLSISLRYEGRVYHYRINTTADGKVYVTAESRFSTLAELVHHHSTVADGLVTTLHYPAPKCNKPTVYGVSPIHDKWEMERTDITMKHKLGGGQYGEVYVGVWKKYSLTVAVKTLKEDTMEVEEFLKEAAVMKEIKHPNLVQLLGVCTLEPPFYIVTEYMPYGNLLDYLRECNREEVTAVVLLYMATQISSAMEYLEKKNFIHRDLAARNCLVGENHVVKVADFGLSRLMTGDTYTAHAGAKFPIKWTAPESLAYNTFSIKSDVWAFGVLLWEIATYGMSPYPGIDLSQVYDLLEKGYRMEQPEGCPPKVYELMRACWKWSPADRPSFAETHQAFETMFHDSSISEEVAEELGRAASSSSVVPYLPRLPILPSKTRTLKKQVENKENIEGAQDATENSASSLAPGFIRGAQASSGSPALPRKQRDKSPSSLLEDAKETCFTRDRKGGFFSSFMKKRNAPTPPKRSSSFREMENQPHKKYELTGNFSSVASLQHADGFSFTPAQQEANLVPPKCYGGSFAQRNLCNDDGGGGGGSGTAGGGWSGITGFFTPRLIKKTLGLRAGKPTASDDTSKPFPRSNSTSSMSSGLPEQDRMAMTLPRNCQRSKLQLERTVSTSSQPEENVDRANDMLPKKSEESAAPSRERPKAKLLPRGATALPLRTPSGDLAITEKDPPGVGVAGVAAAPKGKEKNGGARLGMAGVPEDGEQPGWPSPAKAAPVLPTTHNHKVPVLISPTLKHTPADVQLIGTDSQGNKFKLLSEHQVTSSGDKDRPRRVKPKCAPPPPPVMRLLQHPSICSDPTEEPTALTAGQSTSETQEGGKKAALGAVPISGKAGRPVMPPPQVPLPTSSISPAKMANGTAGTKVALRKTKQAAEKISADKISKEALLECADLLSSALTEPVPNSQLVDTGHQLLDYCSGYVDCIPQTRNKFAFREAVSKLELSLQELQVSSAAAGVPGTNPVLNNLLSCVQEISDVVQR
Chain of Tyrosine-protein kinase ABL1 (Homo sapiens) (P00519 whole entry): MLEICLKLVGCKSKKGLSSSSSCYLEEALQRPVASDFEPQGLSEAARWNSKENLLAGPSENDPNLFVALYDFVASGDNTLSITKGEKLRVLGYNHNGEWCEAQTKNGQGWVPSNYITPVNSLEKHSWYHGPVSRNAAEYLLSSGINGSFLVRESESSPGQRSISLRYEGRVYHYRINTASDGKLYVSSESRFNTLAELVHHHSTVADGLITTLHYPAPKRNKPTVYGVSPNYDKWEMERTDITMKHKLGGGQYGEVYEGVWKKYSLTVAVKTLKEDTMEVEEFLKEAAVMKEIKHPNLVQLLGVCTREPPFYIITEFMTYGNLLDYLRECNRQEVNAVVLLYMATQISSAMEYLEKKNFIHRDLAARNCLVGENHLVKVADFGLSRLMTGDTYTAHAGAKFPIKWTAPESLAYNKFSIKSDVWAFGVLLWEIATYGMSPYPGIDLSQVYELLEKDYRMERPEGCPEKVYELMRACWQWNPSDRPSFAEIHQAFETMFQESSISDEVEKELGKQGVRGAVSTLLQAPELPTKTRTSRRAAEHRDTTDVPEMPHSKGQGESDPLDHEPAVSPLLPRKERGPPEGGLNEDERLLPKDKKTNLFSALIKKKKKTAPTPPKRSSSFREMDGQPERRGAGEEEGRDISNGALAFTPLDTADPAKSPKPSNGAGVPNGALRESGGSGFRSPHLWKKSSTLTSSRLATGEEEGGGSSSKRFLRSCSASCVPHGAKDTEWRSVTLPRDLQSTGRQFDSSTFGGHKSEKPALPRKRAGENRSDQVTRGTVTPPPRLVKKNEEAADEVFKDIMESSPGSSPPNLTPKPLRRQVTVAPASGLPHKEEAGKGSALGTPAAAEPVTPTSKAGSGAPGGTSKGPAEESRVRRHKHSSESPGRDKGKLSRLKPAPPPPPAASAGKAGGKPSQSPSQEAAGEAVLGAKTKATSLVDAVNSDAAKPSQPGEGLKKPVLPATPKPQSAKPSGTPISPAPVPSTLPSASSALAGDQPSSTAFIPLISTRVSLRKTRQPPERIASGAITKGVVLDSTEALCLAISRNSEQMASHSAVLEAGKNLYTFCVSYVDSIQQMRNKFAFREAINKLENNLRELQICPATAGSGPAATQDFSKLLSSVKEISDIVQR
Chain of Proto-oncogene tyrosine-protein kinase Src (Homo sapiens) (P12931 2-536 limits assumed): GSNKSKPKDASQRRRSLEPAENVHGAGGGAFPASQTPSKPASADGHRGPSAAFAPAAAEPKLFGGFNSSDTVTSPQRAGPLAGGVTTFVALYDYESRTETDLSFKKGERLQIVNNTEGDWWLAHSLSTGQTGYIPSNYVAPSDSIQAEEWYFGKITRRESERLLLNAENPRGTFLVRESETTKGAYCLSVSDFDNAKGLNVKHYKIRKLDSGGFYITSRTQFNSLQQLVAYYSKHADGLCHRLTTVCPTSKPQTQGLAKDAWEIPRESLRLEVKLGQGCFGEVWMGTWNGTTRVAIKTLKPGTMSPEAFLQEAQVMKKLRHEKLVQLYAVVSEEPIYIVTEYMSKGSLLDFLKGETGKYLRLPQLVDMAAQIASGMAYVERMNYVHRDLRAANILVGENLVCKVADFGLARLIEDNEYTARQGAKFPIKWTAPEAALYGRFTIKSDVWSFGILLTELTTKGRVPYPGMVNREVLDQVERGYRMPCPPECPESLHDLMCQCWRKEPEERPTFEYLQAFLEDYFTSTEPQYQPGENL

In general, IC50 refers to the midpoint of a concentration-inhibition curve. As to `Brc1cccc(Nc2ncnc3cc4c(cc23)OCCCSCCCO4)c1`, the figures for the IC50 in data set [1] and in [2] were more than 1000 nM and 8 nM, respectively.

The term bioavailability denotes the share of a dose that reaches the circulation, judged against a reference dose that is usually intravenous. What is called Cmax is the maximum level reached in the sampled fluid or tissue. As a reminder, the half-life is how long it takes for the measured level to halve. A lower half-life goes with fast loss. By MRT is commonly meant the average time that molecules of a dose stay in the body. As to `C#Cc1cccc(Nc2ncnc3cc4c(cc23)OCCOCCOCCO4)c1` [ICOTINIB], in data set [3], the inhibition result was “Dose-dependent effect”. Further, the IC50 in data set [1] is 45 nM; in data set [2] it was 2 nM. In data set [4], the clearance is 21 mL/min/kg. This molecule also gave a bioavailability in data set [5] of 52%. The inhibition entry in data set [6], in [8] and in data set [11] was “inactive” each time. This molecule showed an AUC in [7] of 49.4 µg/mL. Besides, the Cmax in data set [9] was 6120 ng/mL. This molecule also had a half-life in [10] of 2.8 h. Moreover, in [12], the Vd was 3.9 L/kg. The molecule further returned an MRT in [13] of 6.9 h.

For `Brc1cccc(Nc2ncnc3cc4c(cc23)OCCCO4)c1`, in [2], the IC50 was found to be 85 nM.

Regarding `Cc1ccc(S(=O)(=O)N2CCOc3cc4ncnc(Nc5cccc(Br)c5)c4cc3OCC2)cc1`, in data set [2], the IC50 stood at 150 nM.

Regarding `Brc1cccc(Nc2ncnc3cc4c(cc23)OCCOCCOCCO4)c1`, the 50% inhibitory concentration (IC50) was found to be 50 nM in data set [1] and 5 nM in data set [2].

For the molecule `Brc1cccc(Nc2ncnc3cc4c(cc23)OCCOCCO4)c1`, the IC50 in [2] came out at 55 nM.

For the molecule `Clc1cccc(Nc2ncnc3cc4c(cc23)OCCOCCOCCO4)c1`, the IC50 in data set [1] was found to be 55 nM; in data set [2], 2 nM.

On to `Brc1cccc(Nc2ncnc3cc4c(cc23)OCCSCCO4)c1`, for which the concentration for half-maximal inhibition (IC50) in [1] was more than 1000 nM; in data set [2], 7 nM.

With `Brc1cccc(Nc2ncnc3cc4c(cc23)OCCOCOCOCCO4)c1`, the IC50 in data set [1] worked out at 50 nM; in data set [2], 5 nM.

For `Brc1cccc(Nc2ncnc3cc4c(cc23)Oc2ccccc2O4)c1`, the IC50 in data set [2] stood at 120 nM.

With `Fc1ccc(Nc2ncnc3cc4c(cc23)OCCOCCOCCO4)cc1Cl`, the IC50 was found to be 45 nM in [1] and 2 nM in data set [2].
